Screening results from PubChem.
UPR CHOP act = apoptotic UPR (CHOP) activation; actives 0.34% (n = 330,000); CHO-CHOP luciferase reporter, luminescence; percent of tunicamycin response over DMSO baseline; activation, % at 10 µM;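 active = at 10 µM dose, activation of 40% or more, normalized to positive control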;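 note: 100% = tunicamycin at 10 µg/mL and 0% = DMSO alone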
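Assay system: CHO-CHOP cells, stable luciferase reporter of PERK-eIF2a-CHOP signalling / Buffer or medium: F12 plus 10% serum / Compound dosing: one dose, 10 µM in 0.5% DMSO / Times: 6 h compound treatment, 37 °C / Technique: luciferase luminescence / Read-out: % reporter activation, DMSO baseline versus tunicamycin full activation / Benchmarks: tunicamycin and DMSO controls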
Gli-Sufu antag = antagonists of Gli-Sufu signaling. Sufu-KO-LIGHT fibroblasts, Gli luciferase reporter luminescence. inhibition, % at 5 µM. actives 0.74% (n = 340,000). AID 588413;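 active = inhibition above about 55%, limit read from the data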;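 note: 0% = DMSO-treated cells and 100% = wells with medium but no cells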
697 NFkB inh = lowers PMA/ionomycin-induced NF-kB signal in 697 B cells. inhibition, % at 4 µM. 697 B-cell NF-kB luciferase reporter, 16 h. actives 0.33% (n = 330,000); in the data active = inhibition above about 35%
XBP1 UPR activ = adaptive UPR (XBP1) activation | activation, % at 20 µM | AID 463104 | CHO-XBP1 luciferase reporter, IRE1-XBP1 UPR activation, luminescence; percent of tunicamycin response, DMSO as zero | actives 0.33% (n = 330,000);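 active = versus positive control, 20 µM dose yields 30% or more activation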;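 note: 100% = tunicamycin at 10 µg/mL and 0% = DMSO only wells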
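incubation = overnight seeding at 37 °C, 6 h compound treatment at 37 °C | assay system = CHO-XBP1 cells stably carrying IRE1-XBP1-driven luciferase reporter | input = 1000 cells per well | detection = luciferase luminescence | dosing = single point, 20 µM final compound, 1% DMSO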
Jurkat NFkB inh = inhibitors of the PMA/ionomycin-induced NF-kB reporter in Jurkat cells. PMA/ionomycin-induced NF-kB luciferase reporter, luminescence. inhibition, % at 4 µM. actives 0.53% (n = 330,000). AID 435003; in the data active = inhibition above about 50%
CHOP inhibitor = blocks CHOP induction under ER stress | CHO-K1 CHOP-promoter luciferase, tunicamycin-induced, 15-18 h | inhibition, % at 10 µM | actives 3.8% (n = 220,000);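 active = compounds that reduced the stress-induced luciferase reporter signal by more than about 70% of percent inhibition, limit read from the data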;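 note: 0% = tunicamycin plus vehicle and 100% = wells without tunicamycin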
Active calls of the source: *; . = no result given. Sampled rows, rich in hits. Any-hit rate of the full collection: about 3.9%.

SMILES	UPR CHOP act	Gli-Sufu antag	697 NFkB inh	XBP1 UPR activ	Jurkat NFkB inh	CHOP inhibitor
COc1cccc(-c2sc3ccccc3c2-c2ccc(OCCN3CCCC3)cc2)c1	3.5	1.7	12.0	24.6	4.0	.
COc1ccc(Cn2c(C)c(C)c(C#N)c2NC(=O)Nc2cccc(Cl)c2)cc1	1.2	17.2	5.2	13.4	-5.1	80.8*
COc1ccc2nc(NN=C(C)c3ccccn3)cc(C)c2c1	.	78.6*	.	.	.	.
CCCCOc1ccc(/C=C/C(=O)Nc2ccc([N+](=O)[O-])cc2C)cc1	-0.6	5.7	-33.3	0.6	22.6	79.6*
O=C(O)c1ccc(C[n+]2c(-c3ccccc3)csc2Nc2ccccc2)cc1	1.9	4.4	4.9	-1.4	-4.6	-4.2
CN(C)C(=O)CSc1nnc(Cc2ccccc2)n1Cc1ccco1	0.3	6.7	25.5	-1.4	-11.0	19.8
CC(Oc1ccccc1)C(=O)N1CCC2(CC1)CC(=O)c1ccccc1O2 (configuration not stated)	-0.2	-5.5	-7.6	-4.7	3.6	.
Cc1cc(Cl)c(OCCCSc2nc(C)cc(=O)[nH]2)c(Br)c1	-0.6	2.2	-20.3	-1.8	-3.5	85.5*
COc1ccc2c(c1)Cc1sc(NC(=O)c3ccccc3)nc1-2	7.9	-35.4	0.3	3.4	10.1	84.5*
CCOC(=O)c1nn(-c2ccccc2C)c(=O)cc1OCC(=O)Nc1cccc(OC)c1	0.1	20.1	-8.5	-2.0	-1.9	.
O=c1c2ccccc2[nH]c(=S)n1Cc1cccnc1	-1.8	-0.5	3.0	2.7	5.8	-2.3
Cc1ccccc1NS(=O)(=O)c1ccc(NS(=O)(=O)c2cccs2)cc1	1.3	7.7	4.9	0.2	5.0	.
CN(C)c1nc(N)nc(CSc2nc3cc(Cl)ccc3o2)n1	7.2	-22.0	-129.9	7.8	-25.2	77.4*
CN(C)c1ccc(-c2nn3c(C4CCCCC4)nnc3s2)cc1	-0.2	-5.1	4.6	0.6	2.8	93.0*
CC(C)(C)NC(=O)CSc1nc2ccc(NC(=O)CSc3nnc(N)s3)cc2s1	-1.6	29.6	-23.7	-1.4	21.7	70.2*
Cc1cccc(NC(=O)Nc2nnc(N3CCCCC3C)s2)c1C (configuration not stated)	4.5	-12.9	-5.8	4.9	-16.1	79.8*
Cc1csc(NC(=O)CSc2nnc(NC(=O)C3CC(=O)N(c4ccccc4)C3)s2)n1 (configuration not stated)	1.0	-1.4	2.5	-1.4	-4.7	38.5
CCCCNC(=O)CSc1nc2ccccc2c(=O)n1Cc1ccc2c(c1)OCO2	-2.3	9.1	-0.5	-1.4	-17.5	86.3*
CCOc1ccc(N=C2SCC(=O)N2CC)cc1	0.4	3.5	5.4	-3.0	-4.4	.
Cc1nc(C(N)=O)c(N)n1CCc1ccccc1	2.0	-1.3	-1.8	0.5	-1.5	.
O=C(NNC(=O)c1cc2cc3ccccc3nc2s1)c1ccc(F)cc1	-1.9	48.3	22.0	-0.4	-8.0	88.7*
O=C(N/C=C/c1ccccc1)Nc1ccc(Cl)cc1	3.6	-78.4	6.5	-1.9	-21.3	87.1*
NNc1nc2c(-c3ccc(Cl)cc3)nnn2c2ccccc12	8.3	-96.0	-131.2	0.6	-133.2	91.0*
Cc1cc(C)n2nc(C(=O)N/N=C/c3cccc(Cl)c3)nc2n1	1.2	0.5	9.8	2.1	-2.6	-4.2
O=C(O)C1CCN(S(=O)(=O)c2ccc(Cl)s2)CC1	-0.9	-2.8	12.5	-1.3	7.3	.
SMILES	UPR CHOP act	Gli-Sufu antag	697 NFkB inh	XBP1 UPR activ	Jurkat NFkB inh	CHOP inhibitor
O=C(c1ccc(Cl)cc1Cl)c1ncc(C(F)(F)F)cc1Cl	0.7	3.0	4.9	0.8	0.5	67.8
Cc1ccc(Nc2nnc(SCC(=O)Nc3ncc(C(F)(F)F)cc3Cl)s2)cc1	-0.2	-6.8	7.6	-0.9	4.1	74.0*
NC(=O)CC(NC(=O)c1ccccc1)c1ccc(NCCc2ccc(F)cc2)c([N+](=O)[O-])c1 (configuration not stated)	0.7	39.8	-3.4	0.4	12.6	91.8*
CC(=O)Nc1ccc(S(=O)(=O)NCCC(=O)OCC(=O)NCc2ccccc2)cc1	-0.3	-26.3	4.7	-3.2	-7.3	.
Cc1ccc(Nc2c(-c3ccccn3)nc3cccc(C)n23)cc1	21.0	27.5	5.1	17.4	12.1	94.2*
CCCCc1ccc(-c2csc(/C(C#N)=C\c3ccc(C)o3)n2)cc1	0.4	-1.9	7.3	-2.5	-10.8	-23.4
COc1ccc(/C=N\NC(=O)COc2ccccc2Cl)cc1Cn1nc(C)cc1C	1.8	7.8	7.7	3.5	8.9	80.7*
CC1CCN(S(=O)(=O)c2ccc3c(c2)oc(=O)n3CC(=O)NCc2ccc3c(c2)OCO3)CC1	2.1	5.6	0.0	-4.2	19.7	83.3*
O=C(NCc1ccc(Cl)cc1)C(=O)NCC1OCCN1S(=O)(=O)c1cc(F)ccc1F (configuration not stated)	4.8	-2.7	6.6	-5.1	0.7	.
O=C(NCc1cccc(Cl)c1)c1cnn2c1NC(c1ccco1)CC2C(F)(F)F (configuration not stated)	0.6	5.2	14.9	0.4	18.1	91.2*
CCCN1Cc2cccc(C(=O)Nc3ccc4c(c3)OCCO4)c2C1=O	-0.6	-3.0	2.3	-0.6	-16.2	77.7*
COc1ccc(C)cc1NCC(=O)Nc1ccc(C(C)(C)C)cc1	0.6	-4.0	-23.9	4.5	-14.6	70.3*
Cn1cnc(S(=O)(=O)NCc2ccc(Br)cc2)c1	-1.5	-13.9	-5.6	-4.5	-9.6	.
N#Cc1ccccc1NC(=O)Nc1ccccc1	1.5	4.1	7.6	-1.8	2.3	15.9
Cc1cc(=O)n2c(C(=O)Nc3ccc(C(=O)OC(C)C)cc3)c(C(=O)Nc3ccccc3)sc2n1	-0.4	3.2	-18.8	1.3	8.0	96.0*
CCCCCC(=O)N/N=C(\C)c1ccc(N2CCCCC2)cc1	1.5	-6.4	-17.9	-0.7	-3.4	76.1*
O=[N+]([O-])c1ccccc1CNC(Cc1ccccc1)c1ccccc1 (configuration not stated)	1.9	-7.9	-0.6	-3.8	3.6	80.5*
C=CCC1(CC=C)CCCN1C(=O)c1cc(COc2ccc(C)nc2)on1	8.4	77.2*	2.7	-3.0	43.0	.
COc1ccc(/C=N/Nc2cc(C)nc(NS(=O)(=O)c3ccc(C)cc3)n2)cc1	-1.1	-0.8	15.9	-0.2	2.0	-3.5
CC(OC(=O)CNC(=O)c1ccc(Cl)cc1)C(=O)NC1CCCCC1C (configuration not stated)	1.7	4.2	-13.7	-0.9	-6.5	.
Cc1cccc(CCN2C(N(C)C)=NC[C@@H]2C)c1	-1.2	-6.4	-4.2	-1.2	-17.7	.
